Experimental data reported in ChEMBL document CHEMBL1250442, “Inhibiting gene expression at transcription start sites in chromosomal DNA with antigene RNAs” (Nat Chem Biol, 2005).

Key:
T47D [1] = test: Inhibition of PR-A mRNA gene expression in human T47D cells at 100 nM by syber green assay; format: functional
Outline: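 T47D cells plated at 80,000/well without antibiotics two days before Oligofectamine transfection with agRNA duplex (25 or 100 nM final); medium changed at 24 h, harvest day 5 unless stated otherwise. TRIzol total RNA; PR mRNA by real-time PCR with SYBR Green: 50 °C 2 min, 95 °C 10 min, 40 cycles 95 °C 15 s/60 °C 1 min.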

T47D [2] = test: Inhibition of PR-B mRNA gene expression in human T47D cells at 100 nM by syber green assay; format: functional
Outline: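 T47D cells in RPMI-1640 with 10% FBS, NEAA, insulin, 37 °C, 5% CO2. Plated two days before transfection without antibiotics. Oligofectamine-mediated duplex RNA transfection at 100 nM final, medium changed at 24 h, harvest five days post-transfection. Total RNA extracted with TRIzol. hPR mRNA quantified by SYBR Green qPCR: 50 °C 2 min, 95 °C 10 min, then 40 cycles of 95 °C 15 s / 60 °C 1 min.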

Compound	inhibition at 0.1 µM (T47D [1]) [%]	inhibition at 0.1 µM (T47D [2]) [%]
Cc1cn([C@H]2C[C@H](OP(=O)(O)OC[C@H]3O[C@@H](n4cnc5c(=O)[nH]c(N)nc54)C[C@@H]3OP(=O)(O)OC[C@H]3O[C@@H](n4cc(C)c(=O)[nH]c4=O)C[C@@H]3OP(=O)(O)OC[C@H]3O[C@@H](n4ccc(N)nc4=O)C[C@@H]3OP(=O)(O)OC[C@H]3O[C@@H](n4cc(C)c(=O)[nH]c4=O)C[C@@H]3OP(=O)(O)OC[C@H]3O[C@@H](n4cnc5c(=O)[nH]c(N)nc54)C[C@@H]3OP(=O)(O)OC[C@H]3O[C@@H](n4cnc5c(=O)[nH]c(N)nc54)C[C@@H]3OP(=O)(O)OC[C@H]3O[C@@H](n4ccc(N)nc4=O)C[C@@H]3OP(=O)(O)OC[C@H]3O[C@@H](n4ccc(N)nc4=O)C[C@@H]3OP(=O)(O)OC[C@H]3O[C@@H](n4cnc5c(N)ncnc54)C[C@@H]3OP(=O)(O)OC[C@H]3O[C@@H](n4cnc5c(=O)[nH]c(N)nc54)C[C@@H]3OP(=O)(O)OC[C@H]3O[C@@H](n4cc(C)c(=O)[nH]c4=O)C[C@@H]3OP(=O)(O)OC[C@H]3O[C@@H](n4ccc(N)nc4=O)C[C@@H]3OP(=O)(O)OC[C@H]3O[C@@H](n4ccc(N)nc4=O)C[C@@H]3OP(=O)(O)OC[C@H]3O[C@@H](n4cnc5c(N)ncnc54)C[C@@H]3OP(=O)(O)OC[C@H]3O[C@@H](n4ccc(N)nc4=O)C[C@@H]3OP(=O)(O)OC[C@H]3O[C@@H](n4cnc5c(N)ncnc54)C[C@@H]3OP(=O)(O)OC[C@H]3O[C@@H](n4cnc5c(=O)[nH]c(N)nc54)C[C@@H]3OP(=O)(O)OC[C@H]3O[C@@H](n4ccc(N)nc4=O)C[C@@H]3OP(=O)(O)OC[C@H]3O[C@@H](n4cc(C)c(=O)[nH]c4=O)C[C@@H]3OP(=O)(O)OC[C@H]3O[C@@H](n4cc(C)c(=O)[nH]c4=O)C[C@@H]3O)[C@@H](CO)O2)c(=O)[nH]c1=O	< 20	< 20
Cc1cn([C@H]2C[C@H](OP(=O)(O)OC[C@H]3O[C@@H](n4cc(C)c(=O)[nH]c4=O)C[C@@H]3O)[C@@H](COP(=O)(O)O[C@H]3[C@@H](O)[C@H](n4ccc(N)nc4=O)O[C@@H]3COP(=O)(O)O[C@H]3[C@@H](O)[C@H](n4cnc5c(=O)[nH]c(N)nc54)O[C@@H]3COP(=O)(O)O[C@H]3[C@@H](O)[C@H](n4cnc5c(N)ncnc54)O[C@@H]3COP(=O)(O)O[C@H]3[C@@H](O)[C@H](n4ccc(N)nc4=O)O[C@@H]3COP(=O)(O)O[C@H]3[C@@H](O)[C@H](n4cnc5c(N)ncnc54)O[C@@H]3COP(=O)(O)O[C@H]3[C@@H](O)[C@H](n4cnc5c(=O)[nH]c(N)nc54)O[C@@H]3COP(=O)(O)O[C@H]3[C@@H](O)[C@H](n4ccc(N)nc4=O)O[C@@H]3COP(=O)(O)O[C@H]3[C@@H](O)[C@H](n4ccc(=O)[nH]c4=O)O[C@@H]3COP(=O)(O)O[C@H]3[C@@H](O)[C@H](n4cnc5c(=O)[nH]c(N)nc54)O[C@@H]3COP(=O)(O)O[C@H]3[C@@H](O)[C@H](n4cnc5c(N)ncnc54)O[C@@H]3COP(=O)(O)O[C@H]3[C@@H](O)[C@H](n4ccc(N)nc4=O)O[C@@H]3COP(=O)(O)O[C@H]3[C@@H](O)[C@H](n4ccc(N)nc4=O)O[C@@H]3COP(=O)(O)O[C@H]3[C@@H](O)[C@H](n4cnc5c(=O)[nH]c(N)nc54)O[C@@H]3COP(=O)(O)O[C@H]3[C@@H](O)[C@H](n4ccc(N)nc4=O)O[C@@H]3COP(=O)(O)O[C@H]3[C@@H](O)[C@H](n4ccc(=O)[nH]c4=O)O[C@@H]3COP(=O)(O)O[C@H]3[C@@H](O)[C@H](n4ccc(N)nc4=O)O[C@@H]3COP(=O)(O)O[C@H]3[C@@H](O)[C@H](n4ccc(=O)[nH]c4=O)O[C@@H]3COP(=O)(O)O[C@H]3[C@@H](O)[C@H](n4cnc5c(=O)[nH]c(N)nc54)O[C@@H]3COP(=O)(O)O[C@H]3[C@@H](O)[C@H](n4ccc(=O)[nH]c4=O)O[C@@H]3CO)O2)c(=O)[nH]c1=O	< 20	< 20
